The test system of test [1] is Sitophilus oryzae. Description: Insecticidal activity against 3 to 8 days old Sitophilus oryzae (rice weevil) assessed as mortality at 1 ug/mL measured after 24 hr by fumigation assay. It counts as functional. In a few lines: (§1)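 Adults from Directorate of Maize Research lab cultures, 20 per sealed 100 mL PVC container. Acetone solutions (0.1-1.0 μg/mL) applied to filter paper, air-dried 5 min, fixed inside lid; acetone-only controls. Held at 28 ± 2 °C, 65 ± 5% RH. Death confirmed by paintbrush probing; counted every 24 h to 72 h. Five replicates per treatment; three runs on different dates.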

Test [2] relates to Tribolium castaneum. Description: Insecticidal activity against 3 to 8 days old Tribolium castaneum (red flour beetle) assessed as mortality at 0.2 ug/mL measured within 24 hr by fumigation assay. It counts as functional, organism-based. In a few lines: as §1
The subject of test [3] is Callosobruchus chinensis. Description: Insecticidal activity against 3 to 8 days old Callosobruchus chinensis assessed as mortality at 1 ug/mL measured after 24 hr by fumigation assay. It counts as functional. A digest of the protocol:
as §1

The subject of test [4] is Callosobruchus chinensis. Description: Insecticidal activity against 3 to 8 days old Callosobruchus chinensis assessed as mortality at 1 ug/mL measured after 72 hr by fumigation assay. It counts as functional. A digest of the protocol:
as §1

Test [5] concerns Rhyzopertha dominica. Description: Insecticidal activity against 3 to 8 days old Rhyzopertha dominica assessed as mortality at 1 ug/mL measured after 24 hr by fumigation assay. The format is functional. In a few lines:
as §1

Test [6] has as its system Tribolium castaneum. Description: Insecticidal activity against 3 to 8 days old Tribolium castaneum (red flour beetle) assessed as mortality at 1 ug/mL measured after 24 hr by fumigation assay. The format is functional. A digest of the protocol: as §1
The subject of test [7] is Tribolium castaneum. Description: Insecticidal activity against 3 to 8 days old Tribolium castaneum (red flour beetle) assessed as mortality at 1 ug/mL measured after 72 hr by fumigation assay. The format is functional. In a few lines: as §1
In test [8] the test system is Sitophilus oryzae. Description: Insecticidal activity against 3 to 8 days old Sitophilus oryzae (rice weevil) assessed as mortality measured after 72 hr by fumigation assay. The format is functional. In a few lines:
as §1

The subject of test [9] is Sitophilus oryzae. Description: Insecticidal activity against 3 to 8 days old Sitophilus oryzae (rice weevil) assessed as mortality at 1 ug/mL measured after 72 hr by fumigation assay. The format is functional. A digest of the protocol: as §1
The test system of test [10] is Tribolium castaneum. Description: Insecticidal activity against 3 to 8 days old Tribolium castaneum (red flour beetle) assessed as mortality measured after 24 hr by fumigation assay. The format is functional. In a few lines:
as §1

Test [11] deals with Rhyzopertha dominica. Description: Insecticidal activity against 3 to 8 days old Rhyzopertha dominica assessed as mortality measured after 24 hr by fumigation assay. It counts as functional. A digest of the protocol:
as §1

Test [12] concerns Rhyzopertha dominica. Description: Insecticidal activity against 3 to 8 days old Rhyzopertha dominica assessed as mortality at 1 ug/mL measured after 72 hr by fumigation assay. The format is functional. A digest of the protocol: as §1
For test [13], the system named is Callosobruchus chinensis. Description: Insecticidal activity against 3 to 8 days old Callosobruchus chinensis assessed as mortality measured after 72 hr by fumigation assay. It counts as functional. In a few lines:
as §1

Test [14] has as its system Rhyzopertha dominica. Description: Insecticidal activity against 3 to 8 days old Rhyzopertha dominica assessed as mortality at 1 ug/mL measured after 48 hr by fumigation assay. It counts as functional. A digest of the protocol:
as §1

The subject of test [15] is Callosobruchus chinensis. Description: Insecticidal activity against 3 to 8 days old Callosobruchus chinensis assessed as mortality at 1 ug/mL measured after 48 hr by fumigation assay. It counts as functional. A digest of the protocol:
as §1

Test [16] relates to Tribolium castaneum. Description: Insecticidal activity against 3 to 8 days old Tribolium castaneum (red flour beetle) assessed as mortality at 1 ug/mL measured after 48/ hr by fumigation assay. The format is functional. In a few lines: as §1
Test [17] concerns Sitophilus oryzae. Description: Insecticidal activity against 3 to 8 days old Sitophilus oryzae (rice weevil) assessed as mortality at 1 ug/mL measured after 48 hr by fumigation assay. It counts as functional. A digest of the protocol:
as §1

Molecules are shown by their SMILES. Values after ≈ are worked out from the molar mass of the structure shown. Active and inactive are the calls of the source. No cut-off for these calls is given here. Some results are limits rather than exact numbers.

For `O=c1c(-c2ccc(O)cc2)coc2cc(O)cc(O)c12` [GENISTEIN], the mortality at 1 µg/mL with Sitophilus oryzae [1], in the test on Callosobruchus chinensis [3], with Callosobruchus chinensis [4], with Rhyzopertha dominica [5], in the test with Tribolium castaneum [6] and in the test with Tribolium castaneum [7] was 100% in each case. The mortality at 1 µg/mL in the test on Sitophilus oryzae [9] and with Rhyzopertha dominica [12] was 100% each time. Also, the result in the test with Tribolium castaneum [2] was Active. Further, the LC50 (as a rule, the concentration lethal to half of the exposed cells or organisms) is 0.31 µg/mL (≈ 1.15 µM) with Sitophilus oryzae [8], 0.18 µg/mL (≈ 0.666 µM) with Tribolium castaneum [10], 0.28 µg/mL (≈ 1.04 µM) in the test on Rhyzopertha dominica [11] and 0.17 µg/mL (≈ 0.629 µM) in the test on Callosobruchus chinensis [13].
Take `CC(C)=CCc1c2c(c(O)c3c(=O)cc(-c4ccc(O)cc4)oc13)C=CC(C)(C)O2` [LAXIFOLIN]: the mortality (commonly the share of the test organisms that died) at 1 µg/mL in the test with Sitophilus oryzae [1] is 100%; in the test on Callosobruchus chinensis [3] it was 88.8%; in the test on Callosobruchus chinensis [4], 96.4%; in the test with Rhyzopertha dominica [5], 89.3%; in the test with Rhyzopertha dominica [14] it was 90.8%; in the test on Tribolium castaneum [6] it was 92.3%. Also, the mortality at 1 µg/mL in the test with Tribolium castaneum [7] came out at 100%; in the test with Sitophilus oryzae [9], 100%; with Callosobruchus chinensis [15] it was 93.2%; in the test with Rhyzopertha dominica [12] it was 92%; in the test on Tribolium castaneum [16], 94.6%. The LC50 with Sitophilus oryzae [8] turned out to be 0.2 µg/mL (≈ 0.494 µM); with Tribolium castaneum [10], 0.34 µg/mL (≈ 0.841 µM); in the test with Rhyzopertha dominica [11], 0.34 µg/mL (≈ 0.841 µM); with Callosobruchus chinensis [13], 0.39 µg/mL (≈ 0.964 µM).
For the molecule `CC(C)=CCc1cc(-c2coc3cc(O)c(CC=C(C)C)c(O)c3c2=O)ccc1O` [LUPALBIGENIN], the mortality at 1 µg/mL with Sitophilus oryzae [1] was 100%; with Callosobruchus chinensis [3], 100%; with Callosobruchus chinensis [4], 100%; in the test with Rhyzopertha dominica [5], 93.4%; in the test with Rhyzopertha dominica [14] it was 94.6%; in the test with Tribolium castaneum [6], 85.4%. Moreover, the mortality at 1 µg/mL in the test on Tribolium castaneum [7] was determined as 91%; in the test with Sitophilus oryzae [9], 100%; in the test on Rhyzopertha dominica [12] it was 100%; with Tribolium castaneum [16], 88.4%. In addition, the LC50 in the test with Sitophilus oryzae [8] is 0.26 µg/mL (≈ 0.64 µM); with Tribolium castaneum [10], 0.38 µg/mL (≈ 0.935 µM); in the test with Rhyzopertha dominica [11], 0.29 µg/mL (≈ 0.713 µM); in the test with Callosobruchus chinensis [13] it was 0.23 µg/mL (≈ 0.566 µM).
As for `CC(C)=CCc1c2c(c3occ(-c4ccc(O)cc4)c(=O)c3c1O)C=CC(C)(C)O2` [OSAJIN], the mortality at 1 µg/mL in the test with Sitophilus oryzae [1], with Callosobruchus chinensis [3], in the test on Callosobruchus chinensis [4], in the test with Rhyzopertha dominica [5], in the test on Tribolium castaneum [6] and in the test on Tribolium castaneum [7] was 100% each time. In addition, the mortality at 1 µg/mL in the test with Sitophilus oryzae [9] and in the test on Rhyzopertha dominica [12] was 100% in each case. In the test with Tribolium castaneum [2], the result was Active. In addition, the LC50 in the test with Sitophilus oryzae [8] worked out at 0.28 µg/mL (≈ 0.692 µM); in the test on Tribolium castaneum [10], 0.26 µg/mL (≈ 0.643 µM); in the test on Rhyzopertha dominica [11], 0.32 µg/mL (≈ 0.791 µM); in the test with Callosobruchus chinensis [13], 0.29 µg/mL (≈ 0.717 µM).
In the case of `COc1ccc(-c2c(O)c3c(OC)c(CC=C(C)C)c4c(c3oc2=O)C=CC(C)(C)O4)cc1` [SCANDENIN A], the mortality at 1 µg/mL with Sitophilus oryzae [1] came out at 69.4%; in the test with Callosobruchus chinensis [3] it was 79%; with Callosobruchus chinensis [4] it was 83%; in the test with Rhyzopertha dominica [5] it was 60.6%; with Rhyzopertha dominica [14], 64.2%; in the test with Tribolium castaneum [6] it was 58.2%. In addition, the mortality at 1 µg/mL in the test with Tribolium castaneum [7] was determined as 63.8%; in the test with Sitophilus oryzae [9], 75.6%; in the test on Callosobruchus chinensis [15] it was 81.4%; in the test with Rhyzopertha dominica [12], 67.8%; with Sitophilus oryzae [17], 72%; in the test on Tribolium castaneum [16], 60.8%. Moreover, the LC50 in the test with Sitophilus oryzae [8] was 0.76 µg/mL (≈ 1.69 µM); in the test with Tribolium castaneum [10] it was 0.82 µg/mL (≈ 1.83 µM); with Rhyzopertha dominica [11], 0.82 µg/mL (≈ 1.83 µM); in the test on Callosobruchus chinensis [13] it was 0.43 µg/mL (≈ 0.959 µM).
As to `COc1c(CC=C(C)C)c2c(c3oc(=O)c(-c4ccc(O)cc4)c(O)c13)C=CC(C)(C)O2` [SCANDENIN], the mortality at 1 µg/mL in the test on Sitophilus oryzae [1] came out at 82%; in the test on Callosobruchus chinensis [3], 49.5%; in the test on Callosobruchus chinensis [4] it was 58.2%; in the test with Rhyzopertha dominica [5] it was 72.3%; in the test on Rhyzopertha dominica [14], 75.8%; in the test with Tribolium castaneum [6], 24.7%. For the same molecule, the mortality at 1 µg/mL in the test on Tribolium castaneum [7] came to 32.2%; with Sitophilus oryzae [9] it was 85.4%; in the test on Callosobruchus chinensis [15] it was 56%; in the test on Rhyzopertha dominica [12], 78.2%; in the test on Sitophilus oryzae [17], 83.6%; in the test with Tribolium castaneum [16], 29.6%. Moreover, the LC50 was 0.45 µg/mL (≈ 1.04 µM) in the test on Sitophilus oryzae [8], > 1 µg/mL in the test with Tribolium castaneum [10], 0.74 µg/mL (≈ 1.7 µM) in the test with Rhyzopertha dominica [11] and 0.9 µg/mL (≈ 2.07 µM) with Callosobruchus chinensis [13].
For `COc1c(CC=C(C)C)c2c(c3occ(-c4ccc(O)cc4)c(=O)c13)C=CC(C)(C)O2` [SCANDINONE], the mortality at 1 µg/mL with Sitophilus oryzae [1], in the test with Callosobruchus chinensis [3], in the test on Callosobruchus chinensis [4], with Rhyzopertha dominica [5], in the test on Tribolium castaneum [6] and in the test on Tribolium castaneum [7] was 100% each time. Besides, the mortality at 1 µg/mL with Sitophilus oryzae [9] and in the test with Rhyzopertha dominica [12] was 100% each time. Also, the outcome in the test with Tribolium castaneum [2] was Active. Also, the LC50 with Sitophilus oryzae [8] is 0.24 µg/mL (≈ 0.573 µM); in the test on Tribolium castaneum [10] it was 0.2 µg/mL (≈ 0.478 µM); in the test with Rhyzopertha dominica [11], 0.33 µg/mL (≈ 0.789 µM); with Callosobruchus chinensis [13], 0.31 µg/mL (≈ 0.741 µM).
As to `C[C@@H]1O[C@@H](OC[C@H]2O[C@@H](Oc3cc(O)c4c(=O)c(-c5ccc(O)cc5)coc4c3)[C@H](O)[C@@H](O)[C@@H]2O)[C@H](O)[C@H](O)[C@H]1O` [SPHAEROBIOSIDE], the mortality at 1 µg/mL with Sitophilus oryzae [1], in the test with Callosobruchus chinensis [3], in the test on Callosobruchus chinensis [4], with Rhyzopertha dominica [5], with Tribolium castaneum [6] and with Tribolium castaneum [7] was 100% each time. The mortality at 1 µg/mL with Sitophilus oryzae [9] and in the test on Rhyzopertha dominica [12] was 100% each time. Also, the outcome in the test with Tribolium castaneum [2] was Active. Also, the 50% lethal concentration (LC50) amounted to 0.18 µg/mL (≈ 0.311 µM) in the test with Sitophilus oryzae [8], 0.2 µg/mL (≈ 0.346 µM) in the test with Tribolium castaneum [10], 0.27 µg/mL (≈ 0.467 µM) in the test with Rhyzopertha dominica [11] and 0.21 µg/mL (≈ 0.363 µM) in the test with Callosobruchus chinensis [13].
`CC(C)=CCc1c2c(c(O)c3c(=O)c(-c4ccc(O)cc4)coc13)C=CC(C)(C)O2` [WARANGALONE]: the mortality at 1 µg/mL was determined as 50.1% with Sitophilus oryzae [1]; 27.9% with Callosobruchus chinensis [3]; 31.4% in the test on Callosobruchus chinensis [4]; 15.8% in the test on Rhyzopertha dominica [5]; 18.6% in the test on Rhyzopertha dominica [14]; 30.7% in the test with Tribolium castaneum [6]. Also, the mortality at 1 µg/mL in the test with Tribolium castaneum [7] came out at 37.2%; with Sitophilus oryzae [9], 63.4%; in the test on Callosobruchus chinensis [15], 29.1%; with Rhyzopertha dominica [12] it was 21.8%; in the test with Sitophilus oryzae [17], 60%; in the test with Tribolium castaneum [16], 32.8%. Moreover, the LC50 with Sitophilus oryzae [8] is 0.84 µg/mL (≈ 2.08 µM); in the test on Tribolium castaneum [10], > 1 µg/mL; with Rhyzopertha dominica [11] it was > 1 µg/mL; in the test on Callosobruchus chinensis [13], > 1 µg/mL.

The record behind these values is ChEMBL document CHEMBL3045225, “Vapor-phase toxicity of Derris scandens Benth.-derived constituents against four stored-product pests” (2011).
